The test system of one data set is Liver microsome. The experiment in a line: Drug metabolism in Sprague-Dawley rat liver microsomes assessed as formation of 3-(4-((6-methoxy-1-methyl-1H-benzo[d]imidazol-2-yl)methoxy)phenyl)-2-(methylsulfinyl)propanamide at 20 uM after 2 hrs by radio-HPLC/LC-MS/MS analysis in presence of NADPH-generating system/SAM. It counts as ADME. On the technique in general: Microsomes from liver hold many membrane-bound enzymes, among them those of drug oxidation.

Data set [1] is described as follows: Drug metabolism in cynomolgus monkey liver microsomes assessed as formation of 3-(4-((6-methoxy-1-methyl-1H-benzo[d]imidazol-2-yl)methoxy)phenyl)-2-(methylsulfinyl)propanamide at 20 uM after 2 hrs by radio-HPLC/LC-MS/MS analysis in presence of NADPH-generating system/SAM. It counts as ADME, Macaca fascicularis.
In data set [2] the target is T1, Cytochrome P450 2C8 (Homo sapiens, UniProt P10632).
T1 sequence (P10632 whole entry): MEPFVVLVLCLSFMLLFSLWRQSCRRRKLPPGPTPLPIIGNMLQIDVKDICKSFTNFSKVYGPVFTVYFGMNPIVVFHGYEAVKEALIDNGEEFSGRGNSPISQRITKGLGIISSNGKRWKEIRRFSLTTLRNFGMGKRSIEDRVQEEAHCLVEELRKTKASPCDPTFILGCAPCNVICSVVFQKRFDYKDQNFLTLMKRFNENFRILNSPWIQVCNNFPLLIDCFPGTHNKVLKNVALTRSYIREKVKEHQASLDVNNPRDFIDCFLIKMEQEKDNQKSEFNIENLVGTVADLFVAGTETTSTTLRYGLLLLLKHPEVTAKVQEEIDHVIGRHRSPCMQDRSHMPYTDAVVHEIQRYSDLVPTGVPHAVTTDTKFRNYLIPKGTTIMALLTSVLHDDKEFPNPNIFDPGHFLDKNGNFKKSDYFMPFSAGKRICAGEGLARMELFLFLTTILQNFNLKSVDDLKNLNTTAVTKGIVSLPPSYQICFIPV
Put plainly: Activity of human CYP2C8 expressed in microsomes isolated from baculovirus infected insect cell assessed as enzyme-mediated 3-(4-((6-methoxy-1-methyl-1H-benzo[d]imidazol-2-yl)methoxy)phenyl)-2-(methylthio)propanoic acid formation at 20 uM after 2 hrs by radio-HPLC/LC-MS/MS analysis in presence of NADPH-generating system/SAM and UDPGA/SAM. It counts as ADME.

The target of a further data set is Cytochrome P450 3A4 (Homo sapiens, UniProt P08684). Put plainly: Activity of human CYP3A4 expressed in microsomes isolated from baculovirus infected insect cell assessed as enzyme-mediated 3-(4-((6-methoxy-1-methyl-1H-benzo[d]imidazol-2-yl)methoxy)phenyl)-2-(methylsulfinyl)propanamide formation at 20 uM after 2 hrs by radio-HPLC/LC-MS/MS analysis in presence of NADPH-generating system/SAM. It counts as ADME.

Data set [3] deals with T1, Cytochrome P450 2C8. Put plainly: Activity of human CYP2C8 expressed in microsomes isolated from baculovirus infected insect cell assessed as enzyme-mediated 3-(4-((6-methoxy-1-methyl-1H-benzo[d]imidazol-2-yl)methoxy)phenyl)-2-(methylsulfonyl)propanamide formation at 20 uM after 2 hrs by radio-HPLC/LC-MS/MS analysis in presence of NADPH-generating system/SAM. It counts as ADME.

For a further data set, the target named is T2, Cytochrome P450 1A2 (Homo sapiens, UniProt P05177).
T2 sequence (P05177 whole entry): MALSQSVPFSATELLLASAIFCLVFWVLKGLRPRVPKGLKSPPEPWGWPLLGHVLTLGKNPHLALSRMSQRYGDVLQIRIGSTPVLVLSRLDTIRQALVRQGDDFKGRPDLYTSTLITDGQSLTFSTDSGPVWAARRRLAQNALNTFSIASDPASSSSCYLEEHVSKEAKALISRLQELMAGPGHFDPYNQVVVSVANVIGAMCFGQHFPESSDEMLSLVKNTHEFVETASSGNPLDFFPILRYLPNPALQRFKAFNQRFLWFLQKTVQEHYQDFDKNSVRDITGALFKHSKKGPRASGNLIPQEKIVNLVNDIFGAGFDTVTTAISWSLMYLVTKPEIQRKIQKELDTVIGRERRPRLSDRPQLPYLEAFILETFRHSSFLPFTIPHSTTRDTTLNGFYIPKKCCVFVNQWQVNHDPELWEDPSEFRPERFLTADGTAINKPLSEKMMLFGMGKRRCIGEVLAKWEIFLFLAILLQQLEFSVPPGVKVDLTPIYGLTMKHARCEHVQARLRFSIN
Put plainly: Activity of human CYP1A2 expressed in microsomes isolated from baculovirus infected insect cell assessed as enzyme-mediated 2-((4-((2,4-dioxothiazolidin-5-yl)methyl)phenoxy)methyl)-1-methyl-1H-benzo[d]imidazol-6-yl hydrogen sulfate formation at 20 uM after 2 hrs by radio-HPLC/LC-MS/MS analysis. It counts as ADME. Summed up:
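Baculovirus/insect-cell microsomes expressing single human CYPs, 1 mg/ml protein, with 50 mM potassium phosphate (pH 7.4) or 100 mM Tris-HCl (pH 7.5). NADPH-generating system: 2 mM NADP⁺, 20 mM glucose 6-phosphate, 2 units/ml G6PDH, 10 mM MgCl₂. [¹⁴C]rivoglitazone at 20 μM, 2 h at 37°C with shaking. Control used insect-cell control supersomes. Stopped with acetonitrile; supernatant concentrated under nitrogen; metabolites analysed by radio-HPLC, LC-MS and LC-MS/MS.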

The target of data set [4] is T3, UDP-glucuronosyltransferase 2B7 (Homo sapiens, UniProt P16662).
T3 sequence (P16662 whole entry): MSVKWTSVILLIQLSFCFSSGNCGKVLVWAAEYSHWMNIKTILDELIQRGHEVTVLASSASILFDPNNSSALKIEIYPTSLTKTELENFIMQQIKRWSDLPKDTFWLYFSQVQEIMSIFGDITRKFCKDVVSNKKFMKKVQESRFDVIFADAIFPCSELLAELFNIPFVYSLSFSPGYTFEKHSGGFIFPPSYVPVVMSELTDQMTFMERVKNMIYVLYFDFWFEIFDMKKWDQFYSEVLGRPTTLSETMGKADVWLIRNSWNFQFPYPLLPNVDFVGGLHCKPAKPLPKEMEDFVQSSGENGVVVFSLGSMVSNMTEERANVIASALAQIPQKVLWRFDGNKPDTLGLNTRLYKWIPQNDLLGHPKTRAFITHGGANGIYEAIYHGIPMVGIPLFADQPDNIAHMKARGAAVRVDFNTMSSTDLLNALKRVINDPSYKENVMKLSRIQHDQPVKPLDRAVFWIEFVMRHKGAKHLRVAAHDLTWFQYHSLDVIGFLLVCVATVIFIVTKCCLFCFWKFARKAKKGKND
The experiment in a line: Activity of human UGT2B7 expressed in microsomes isolated from baculovirus infected insect cell assessed as enzyme-mediated 2-((4-((2,4-dioxothiazolidin-5-yl)methyl)phenoxy)methyl)-1-methyl-1H-benzo[d]imidazol-6-yl hydrogen sulfate formation at 20 uM after 4 hrs by radio-HPLC/LC-MS/MS analysis. It counts as ADME.

A short description of data set [5]: Drug metabolism in cynomolgus monkey liver microsomes assessed as formation of 5-(4-((6-methoxy-1H-benzo[d]imidazol-2-yl)methoxy)benzyl)thiazolidine-2,4-dione at 20 uM after 2 hrs by radio-HPLC/LC-MS/MS analysis in presence of NADPH-generating system and NADPH-generating system/SAM. Format: ADME, Macaca fascicularis.
Data set [6] in a line: Drug metabolism in monkey hepatocytes assessed as formation of (2S,3S,4S,5R,6R)-3,4,5-trihydroxy-6-(5-(4-((6-methoxy-1-methyl-1H-benzo[d]imidazol-2-yl)methoxy)benzyl)-2,4-dioxothiazolidin-3-yl)tetrahydro-2H-pyran-2-carboxylic acid at 30 uM after 3 hrs by radio-HPLC/LC-MS/MS analysis. The conditions noted are these: cynomolgus monkey.

Results on one molecule are retold here after ChEMBL document CHEMBL3526048, “In vitro metabolism of rivoglitazone, a novel peroxisome proliferator-activated receptor γ agonist, in rat, monkey, and human liver microsomes and freshly isolated hepatocytes” (Drug Metab Dispos, 2011).

Sequence of Cytochrome P450 3A4 (P08684 whole entry): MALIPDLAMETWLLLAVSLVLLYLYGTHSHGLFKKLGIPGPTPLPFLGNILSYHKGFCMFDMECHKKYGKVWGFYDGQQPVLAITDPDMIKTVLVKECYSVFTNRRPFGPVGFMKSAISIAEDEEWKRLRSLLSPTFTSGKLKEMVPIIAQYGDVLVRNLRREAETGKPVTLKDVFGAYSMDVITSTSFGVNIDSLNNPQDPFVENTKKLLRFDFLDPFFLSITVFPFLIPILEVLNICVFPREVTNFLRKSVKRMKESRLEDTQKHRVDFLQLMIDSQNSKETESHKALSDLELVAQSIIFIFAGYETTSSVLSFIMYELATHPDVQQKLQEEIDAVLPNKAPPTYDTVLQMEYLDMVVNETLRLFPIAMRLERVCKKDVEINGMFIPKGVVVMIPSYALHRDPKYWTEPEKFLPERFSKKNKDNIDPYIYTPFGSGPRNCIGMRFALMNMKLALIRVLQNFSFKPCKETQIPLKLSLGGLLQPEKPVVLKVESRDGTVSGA

As to `COc1ccc2nc(COc3ccc(C[14CH]4SC(=O)NC4=O)cc3)n(C)c2c1.Cl` (racemic), the Drug metabolism entry with Liver microsome is “metabolite_detected”; in data set [1], “metabolite_detected”; at Cytochrome P450 2C8 [2] it was “metabolite_not_detected”; on Cytochrome P450 3A4 it was “metabolite_not_detected”; on Cytochrome P450 2C8 [3] it was “metabolite_not_detected”; at Cytochrome P450 1A2, “metabolite_not_detected”. For the same molecule, the Drug metabolism result in [4] was “metabolite_not_detected”; in data set [5], “metabolite_detected”; in data set [6], “metabolite_detected”.
